Assay [1] concerns the target T1, 3-hydroxy-3-methylglutaryl-coenzyme A reductase (Homo sapiens, UniProt P04035).
T1 sequence (P04035 whole entry): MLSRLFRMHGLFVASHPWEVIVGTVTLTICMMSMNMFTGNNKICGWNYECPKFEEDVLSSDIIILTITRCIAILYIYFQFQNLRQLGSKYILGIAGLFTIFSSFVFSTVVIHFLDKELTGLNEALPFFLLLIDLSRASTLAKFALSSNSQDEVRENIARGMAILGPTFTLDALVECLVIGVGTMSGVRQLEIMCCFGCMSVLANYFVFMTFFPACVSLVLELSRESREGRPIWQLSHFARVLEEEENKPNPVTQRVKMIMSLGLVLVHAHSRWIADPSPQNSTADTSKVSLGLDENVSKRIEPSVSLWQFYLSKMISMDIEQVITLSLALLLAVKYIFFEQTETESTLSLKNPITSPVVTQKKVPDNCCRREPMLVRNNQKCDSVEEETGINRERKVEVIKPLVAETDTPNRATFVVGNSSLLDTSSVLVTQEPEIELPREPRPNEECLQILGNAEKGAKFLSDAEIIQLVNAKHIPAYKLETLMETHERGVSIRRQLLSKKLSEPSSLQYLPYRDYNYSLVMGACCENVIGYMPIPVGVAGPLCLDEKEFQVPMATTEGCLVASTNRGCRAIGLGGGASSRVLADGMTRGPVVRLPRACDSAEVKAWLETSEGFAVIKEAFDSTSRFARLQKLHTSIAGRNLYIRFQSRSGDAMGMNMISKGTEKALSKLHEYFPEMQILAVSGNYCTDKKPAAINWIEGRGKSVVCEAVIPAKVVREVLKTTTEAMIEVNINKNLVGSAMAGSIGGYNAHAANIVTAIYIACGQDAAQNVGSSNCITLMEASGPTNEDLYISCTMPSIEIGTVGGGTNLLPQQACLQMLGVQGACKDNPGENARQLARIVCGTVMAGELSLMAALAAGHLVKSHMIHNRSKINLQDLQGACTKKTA
In words: The compound was tested in vitro for inhibitory activity against HMG-CoA reductase.

The test system of a further assay is Rattus norvegicus. Nature of the assay: […] acute inhibition of [14C]cholesterol synthesis in the rat post peroral administration of the test compound at 0.45 mg/kg. The settings on record: route oral. It is filed as functional. Put shortly: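 Rats given a single oral dose of 0.45 mg/kg; [14C]acetate incorporation into cholesterol measured 1 h after dosing as index of acute cholesterol synthesis inhibition.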

Another assay relates to Canis familiaris. In words: Compound tested […] for % change of plasma cholesterol in cholestyramine-primed dogs after oral administration at 4 mg/kg. It is filed as functional, Canis lupus familiaris.

For `CC[C@H](C)C(=O)O[C@H]1CCC=C2C=C[C@H](C)[C@H](CC[C@@H]3C[C@@H](O)CC(=O)O3)[C@H]21` [MEVASTATIN], in assay [1], inhibition was half-maximal at 0.0284 µM (IC50).
Regarding `CCC(C)(C)C(=O)O[C@@H]1C2C(=C[C@H](C)[C@H]1[C@@H](O)c1ccccc1)C=C[C@H](C)[C@@H]2CC[C@@H]1C[C@@H](O)CC(=O)O1` (some centres undefined), the Change in the assay with Rattus norvegicus is reported as -25%; in the assay with Canis familiaris, -31%.
In the case of `CCC(C)(C)C(=O)O[C@H]1C[C@@H](C)C=C2C=C[C@H](C)[C@H](CC[C@@H]3C[C@@H](O)CC(=O)O3)C21` (some centres undefined), the results for the Change in the assay with Rattus norvegicus and with Canis familiaris were -65% and -60%, respectively.
Take `CC[C@H](C)C(=O)O[C@H]1C[C@@H](C)C=C2C=C[C@H](C)[C@H](CC[C@@H]3C[C@@H](O)CC(=O)O3)C21` (some centres undefined): the Change is -55% in the assay with Rattus norvegicus and -42% with Canis familiaris.
With `CCC(C)(C)C(=O)O[C@@H]1C2C(=C[C@H](C)[C@@H]1O)C=C[C@H](C)[C@@H]2CC[C@@H]1C[C@@H](O)CC(=O)O1` (some centres undefined), the figures for the Change in the assay on Rattus norvegicus and with Canis familiaris were -45% and -36%, respectively.
In the case of `CCC(C)(C)C(=O)O[C@@H]1C2C(=C[C@H](C)[C@H]1[C@H](C)O)C=C[C@H](C)[C@@H]2CC[C@@H]1C[C@@H](O)CC(=O)O1` (some centres undefined), the Change is reported as -28% in the assay with Rattus norvegicus and -32% in the assay on Canis familiaris.
Regarding `CCC(C)(C)C(=O)O[C@@H]1C2C(=C[C@H](C)[C@H]1CO)C=C[C@H](C)[C@@H]2CC[C@@H]1C[C@@H](O)CC(=O)O1` (some centres undefined), the Change in the assay on Rattus norvegicus was -69%; in the assay on Canis familiaris, 0%. The IC50 (commonly the midpoint of a concentration-inhibition curve) in assay [1] came out at 0.0108 µM.

The values above are taken from ChEMBL document CHEMBL1125317, “3-Hydroxy-3-methylglutaryl-coenzyme A reductase inhibitors. 9. The synthesis and biological evaluation of novel simvastatin analogs” (J Med Chem, 1992).
